Values after ≈ are worked out from the molar mass of the structure shown.
How the values were obtained:
Streptococcus pyogenes = assay: The antibacterial activity was evaluated as minimal inhibitory concentration (MIC) against Streptococcus pyogenes C203; type: functional
Outline: (§1)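 Twofold agar dilution of compound in 10 mL brain heart infusion agar. Organisms grown 24 h, diluted 1/100, inoculum applied by multipoint replicator. Plates incubated at 35 °C (24 h per table footnote; 25 h per methods). MIC read as lowest inhibiting concentration, μg/mL. Ristocetin run as standard.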

Staphylococcus aureus = assay: The antibacterial activity was evaluated as minimal inhibitory concentration (MIC) against Staphylococcus aureus Smith; type: functional; outline: as §1
Enterococcus faecalis = assay: The antibacterial activity was evaluated as minimal inhibitory concentration (MIC) against Streptococcus faecalis 10541; type: functional; outline: as §1
[1] = Association constant was evaluated towards synthetic peptidoglycan analogue Ac2-Lys-D-Ala-D-Ala; type: ADME
Outline: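 Differential UV spectroscopy in tandem cells, 2 cm total path. Antibiotic at 50 μg/mL in 20 mM sodium citrate buffer pH 5.1, with 10% methanol for poorly water-soluble compounds. Ac2-Lys-D-Ala-D-Ala peptide added stepwise. Absorbance change followed at the wavelength of maximal change, and the association constant K_A derived from it.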

[2] = tested on: Staphylococcus epidermidis; assay: The antibacterial activity was evaluated as minimal inhibitory concentration (MIC) against Staphylococcus epidermis 3519; type: functional; outline: as §1

| SMILES | MIC (Streptococcus pyogenes) | MIC (Staphylococcus aureus) | MIC (Enterococcus faecalis) | K A [1] | MIC [2] |
| --- | --- | --- | --- | --- | --- |
| COC(=O)[C@H]1NC(=O)C2NC(=O)[C@H](NC(=O)[C@@H]3NC(=O)[C@H]4NC(=O)[C@H](NC(=O)[C@H](O)c5ccc(O)c(c5)Oc5cc4cc(O)c5C)[C@H](O)c4ccc(cc4)Oc4cc3cc(c4O)Oc3ccc(cc3)C2O)c2ccc(O)c(c2)-c2c(O)cc(O)cc21 (stereo not given in full) | 6.2 µg/mL (≈ 5.28 µM) | 12.5 µg/mL (≈ 10.6 µM) | 6.2 µg/mL (≈ 5.28 µM) | 150000 M⁻¹ | 12.5 µg/mL (≈ 10.6 µM) |
| COC(=O)[C@H]1NC(=O)C2NC(=O)[C@H](NC(=O)[C@@H]3NC(=O)[C@H]4NC(=O)[C@H](NC(=O)/C(=N/O)c5ccc(O)c(c5)Oc5cc4cc(O)c5C)[C@H](O)c4ccc(cc4)Oc4cc3cc(c4O)Oc3ccc(cc3)C2O)c2ccc(O)c(c2)-c2c(O)cc(O)cc21 (stereo not given in full) | 1.56 µg/mL (≈ 1.31 µM) | 3.1 µg/mL (≈ 2.61 µM) | 3.1 µg/mL (≈ 2.61 µM) | 960000 M⁻¹ | 3.1 µg/mL (≈ 2.61 µM) |
| COC(=O)[C@H]1NC(=O)C2NC(=O)[C@H](NC(=O)[C@@H]3NC(=O)[C@H]4NC(=O)[C@H](NC(=O)C(=O)c5ccc(O)c(c5)Oc5cc4cc(O)c5C)[C@H](O)c4ccc(cc4)Oc4cc3cc(c4O)Oc3ccc(cc3)C2O)c2ccc(O)c(c2)-c2c(O)cc(O)cc21 (stereo not given in full) | 3.1 µg/mL (≈ 2.64 µM) | 6.2 µg/mL (≈ 5.29 µM) | 12.5 µg/mL (≈ 10.7 µM) | 560000 M⁻¹ | 12.5 µg/mL (≈ 10.7 µM) |
| COC(=O)[C@H]1NC(=O)C2NC(=O)[C@H](NC(=O)[C@@H]3NC(=O)[C@H]4NC(=O)[C@H](NC(=O)[C@@H](NC(C)=O)c5ccc(O)c(c5)Oc5cc4cc(O)c5C)[C@H](O)c4ccc(cc4)Oc4cc3cc(c4O)Oc3ccc(cc3)C2O)c2ccc(O)c(c2)-c2c(O)cc(O)cc21 (stereo not given in full) | 3.1 µg/mL (≈ 2.55 µM) | 6.2 µg/mL (≈ 5.1 µM) | 6.2 µg/mL (≈ 5.1 µM) | 140000 M⁻¹ | 6.2 µg/mL (≈ 5.1 µM) |
| COC(=O)[C@H]1NC(=O)[C@H]2NC(=O)[C@H](NC(=O)[C@@H]3NC(=O)[C@H]4NC(=O)[C@H](NC(=O)[C@H](N)c5ccc(O)c(c5)Oc5cc4cc(O)c5C)[C@H](O)c4ccc(cc4)Oc4cc3cc(c4O[C@H]3O[C@H](CO[C@H]4O[C@H](C)[C@@H](O)[C@@H](O)[C@@H]4O)[C@H](O)[C@H](O)[C@H]3O[C@H]3O[C@@H](CO)[C@@H](O)[C@@H](O)[C@H]3O[C@H]3OC[C@@H](O)[C@@H](O)[C@H]3O)Oc3ccc(cc3)[C@H]2O[C@@H]2C[C@@H](N)[C@@H](O)[C@@H](C)O2)c2ccc(O)c(c2)-c2c(O[C@@H]3O[C@H](CO)[C@@H](O)[C@@H](O)[C@@H]3O)cc(O)cc21 | 1.56 µg/mL (≈ 0.754 µM) | 12.5 µg/mL (≈ 6.04 µM) | 6.2 µg/mL (≈ 3 µM) | 600000 M⁻¹ | 25 µg/mL (≈ 12.1 µM) |
| COC(=O)[C@H]1NC(=O)C2NC(=O)[C@H](NC(=O)[C@@H]3NC(=O)[C@H]4NC(=O)[C@H](NC(=O)[C@@H](N)c5ccc(O)c(c5)Oc5cc4cc(O)c5C)[C@H](O)c4ccc(cc4)Oc4cc3cc(c4O)Oc3ccc(cc3)C2O)c2ccc(O)c(c2)-c2c(O)cc(O)cc21 (stereo not given in full) | 3.1 µg/mL (≈ 2.64 µM) | 3.1 µg/mL (≈ 2.64 µM) | 3.1 µg/mL (≈ 2.64 µM) | 670000 M⁻¹ | 3.1 µg/mL (≈ 2.64 µM) |
| COC(=O)[C@H]1NC(=O)C2NC(=O)[C@H](NC(=O)[C@@H]3NC(=O)[C@H]4NC(=O)[C@H](NC(=O)[C@H](N)c5ccc(O)c(c5)Oc5cc4cc(O)c5C)[C@H](O)c4ccc(cc4)Oc4cc3cc(c4O)Oc3ccc(cc3)C2O)c2ccc(O)c(c2)-c2c(O)cc(O)cc21 (stereo not given in full) | 25 µg/mL (≈ 21.3 µM) | 25 µg/mL (≈ 21.3 µM) | 50 µg/mL (≈ 42.6 µM) | 20000 M⁻¹ | 50 µg/mL (≈ 42.6 µM) |

Source: ChEMBL document CHEMBL1123055, “Preparation of biologically active ristocetin derivatives: replacements of the 1'-amino group” (J Med Chem, 1985)
